Data reported in ChEMBL document CHEMBL1156597, “Structure-activity relationship of kahalalide F synthetic analogues” (J Med Chem, 2008).

Tests used:
LoVo [1] = assay: Cytotoxicity against human LoVo cells after 48 hrs by SRB assay; type: functional; conditions: for CC50: read-out: LC50 (the source's name)
LoVo [2] = assay: Cytotoxicity against human doxorubicin resistant LoVo cells after 48 hrs by SRB assay; type: functional; conditions: for CC50: read-out: LC50 (the source's name)
Procedure, shortened: (§1)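 Cells grown in RPMI 1640 with 10% FBS and penicillin/streptomycin at 37 °C and 5% CO₂, trypsinized, then seeded at 5 × 10³/well. After 18 h drug-free attachment, samples in DMSO/EtOH/PBS (0.5:0.5:99) were added for 48 h continuous exposure. Cells were fixed with cold TCA (1 h, 4 °C) and stained with SRB (10 min). Tris-solubilized stain read at 490 nm. Triplicate wells, mean ± SD; GI₅₀ derived.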

SK-BR-3 = assay: Cytotoxicity against human SKBR3 cells after 48 hrs by SRB assay; type: functional; conditions: SK-BR-3, 48 h; for GI50: read-out: GI50; for CC50: read-out: LC50 (the source's name); procedure, shortened: as §1
DU-145 = assay: Cytotoxicity against human DU145 cells after 48 hrs by SRB assay; type: functional, cell-based; conditions: Homo sapiens, DU-145, 48 h; for GI50: read-out: GI50; for CC50: read-out: LC50 (the source's name); procedure, shortened: as §1
HT-29 = assay: Cytotoxicity against human HT29 cells after 48 hrs by SRB assay; type: functional, cell-based; conditions: Homo sapiens, HT-29, 48 h; for CC50: read-out: LC50 (the source's name); procedure, shortened: as §1
A549 = assay: Cytotoxicity against human A549 cells after 48 hrs by SRB assay; type: functional, cell-based; conditions: Homo sapiens, A549, 48 h; for GI50: read-out: GI50; procedure, shortened: as §1
SK-MEL-28 = assay: Cytotoxicity against human SK-MEL-28 cells after 48 hrs by SRB assay; type: functional, cell-based; conditions: Homo sapiens, SK-MEL-28, 48 h; for GI50: read-out: GI50; for CC50: read-out: LC50 (the source's name); procedure, shortened: as §1
[3] = Cytotoxicity against human IGROV-ET cells after 48 hrs by SRB assay; type: functional; conditions: for CC50: read-out: LC50 (the source's name); procedure, shortened: as §1
HeLa = assay: Cytotoxicity against human HeLa cells after 48 hrs by SRB assay; type: functional; conditions: for CC50: read-out: LC50 (the source's name); procedure, shortened: as §1
[4] = Cytotoxicity against human HeLa-APL cells after 48 hrs by SRB assay; type: functional; procedure, shortened: as §1
K562 = assay: Cytotoxicity against human K562 cells after 48 hrs by SRB assay; type: functional; conditions: K562, 48 h; for CC50: read-out: LC50 (the source's name); procedure, shortened: as §1
LNCaP = assay: Cytotoxicity against human LNcaP cells after 48 hrs by SRB assay; type: functional; conditions: for CC50: read-out: LC50 (the source's name); procedure, shortened: as §1
PANC-1 = assay: Cytotoxicity against human PANC1 cells after 48 hrs by SRB assay; type: functional; conditions: PANC-1, 48 h, read-out: LC50 (the source's name); procedure, shortened: as §1
[5] = Cytotoxicity against human IGROV cells after 48 hrs by SRB assay; type: functional; conditions: for CC50: read-out: LC50 (the source's name); procedure, shortened: as §1

Row | Structure (SMILES) | GI50 (LoVo [1]) [nM] | TGI (LoVo [1]) [nM] | CC50 (LoVo [1]) [nM] | GI50 (LoVo [2]) [nM] | TGI (LoVo [2]) [nM] | CC50 (LoVo [2]) [nM] | TGI (SK-BR-3) [nM] | GI50 (SK-BR-3) [nM] | CC50 (SK-BR-3) [nM] | TGI (DU-145) [nM] | GI50 (DU-145) [nM] | CC50 (DU-145) [nM] | GI50 (HT-29) [nM] | TGI (HT-29) [nM] | CC50 (HT-29) [nM] | LC50 (A549) [nM] | TGI (A549) [nM] | GI50 (A549) [nM] | CC50 (SK-MEL-28) [nM] | GI50 [3] [nM] | further results
1 | C/C=C1\NC(=O)[C@H](Cc2ccccc2)NC(=O)[C@@H](C(C)C)NC(=O)[C@@H]([C@H](C)CC)NC(=O)[C@H](NC(=O)[C@H](NC(=O)[C@H](CCCNC(=O)C(F)(F)F)NC(=O)[C@H]2CCCN2C(=O)[C@H](NC(=O)[C@@H](NC(=O)[C@@H](NC(=O)[C@H](NC(=O)CC[C@@H](C)CC)C(C)C)[C@@H](C)O)C(C)C)C(C)C)[C@H](C)CC)[C@H](C)OC(=O)[C@H](C(C)C)NC1=O | 311 | 296 | 282 | 276 | 282 | 287 | 190 | 112 | 320 | 1100 | 1330 | 898 | 266 | 301 | 342 | 1200 | 1170 | 1140 | 1220 | 508 | TGI (SK-MEL-28): 1540 nM; GI50 (SK-MEL-28): 1910 nM; GI50 ([3]; read-out: GI50): 489 nM; CC50 [3]: 528 nM; GI50 (HeLa): 502 nM; TGI (HeLa): 463 nM; CC50 (HeLa): 525 nM; GI50 [4]: 1210 nM; LC50 (concentration giving 50% net cell kill) [4]: 789 nM; TGI [4]: 963 nM; CC50 (K562): 1810 nM; GI50 (LNCaP): 1460 nM; TGI (LNCaP): 1990 nM; CC50 (LNCaP): 1410 nM; CC50 (PANC-1): 1660 nM; GI50 [5]: 276 nM; GI50 ([5]; read-out: GI50): 305 nM; CC50 [5]: 87.5 nM
2 | CC[C@@H](C)[C@@H](NC(=O)[C@H](CCCN)NC(=O)[C@H]1CCCN1C(=O)[C@H](NC(=O)[C@@H](NC(=O)[C@@H](NC(=O)[C@H](NC(=O)CCCC(C)C)C(C)C)[C@@H](C)O)C(C)C)C(C)C)C(=O)N[C@H]1C(=O)N[C@H]([C@H](C)CC)C(=O)N[C@H](C(C)C)C(=O)N[C@@H](Cc2ccccc2)C(=O)NCC(=O)N[C@@H](C(C)C)C(=O)O[C@H]1C | 1840 | 1850 | 1680 | 830 | 1020 | 362 | 1640 | 1660 | 683 | 1160 | 1410 | 953 | 2260 | 2120 | 775 | 1460 | 2100 | 1630 | 1780 | 465 | TGI (SK-MEL-28): 1700 nM; GI50 (SK-MEL-28): 1390 nM; GI50 ([3]; read-out: GI50): 722 nM; CC50 [3]: 308 nM; CC50 (HeLa): 526 nM; GI50 [4]: 1830 nM; LC50 (concentration giving 50% net cell kill) [4]: 1450 nM; TGI [4]: 2860 nM; GI50 (K562): 2530 nM; TGI (K562): 3040 nM; CC50 (K562): 1970 nM; GI50 (LNCaP): 2740 nM; TGI (LNCaP): 2780 nM; CC50 (LNCaP): 1420 nM; CC50 (PANC-1): 1810 nM; GI50 [5]: 748 nM; GI50 ([5]; read-out: GI50): 1640 nM; CC50 [5]: 361 nM
3 | C/C=C1\NC(=O)[C@H](Cc2ccccc2)NC(=O)[C@@H](C(C)C)NC(=O)[C@@H]([C@H](C)CC)NC(=O)[C@H](NC(=O)[C@H](NC(=O)[C@H](CCCNC(=O)C(F)(F)F)NC(=O)[C@H]2CCCN2C(=O)[C@H](NC(=O)[C@@H](NC(=O)[C@@H](NC(=O)[C@H](NC(=O)CC[C@@H](C)CC)C(C)C)[C@@H](C)OC(=O)C(F)(F)F)C(C)C)C(C)C)[C@H](C)CC)[C@H](C)OC(=O)[C@H](C(C)C)NC1=O | 276 | 284 | 294 | 363 | 396 | 1130 | 322 | 331 | 313 | 1170 | 1460 | 931 | 329 | 355 | 381 | 1180 | 1200 | 1230 | 1140 | 911 | GI50 ([3]; read-out: GI50): 770 nM; CC50 [3]: 2480 nM; GI50 (HeLa): 656 nM; TGI (HeLa): 597 nM; CC50 (HeLa): 543 nM; GI50 [4]: 849 nM; LC50 (concentration giving 50% net cell kill) [4]: 679 nM; TGI [4]: 778 nM; CC50 (K562): 1710 nM; GI50 (LNCaP): 1140 nM; TGI (LNCaP): 1720 nM; CC50 (LNCaP): 1330 nM; CC50 (PANC-1): 1570 nM; GI50 [5]: 397 nM; GI50 ([5]; read-out: GI50): 373 nM; CC50 [5]: 281 nM
